Assay results: publication PMC9826439 (Chemistry (Weinheim an Der Bergstrasse, Germany), 2022)

Columns and labels:
[1] = target: rhodesain-like proteases (TbCatLs) in T. b. brucei cell lysate (Trypanosoma brucei brucei, UniProt P14658); assay: Competition profiling assay with ABP 7, T. b. brucei cell lysate; type: biochemical; conditions: T. b. brucei cell lysate 80 μg protein; inhibitor 0.016–10 μM, then ABP 7 5 μM
human cathepsin L = human cathepsin L (Homo sapiens, UniProt P07711); assay: Cathepsin L inhibition assay; type: biochemical; conditions: ratio of k inac/K i values
Sequence of human cathepsin L (P07711 114-333): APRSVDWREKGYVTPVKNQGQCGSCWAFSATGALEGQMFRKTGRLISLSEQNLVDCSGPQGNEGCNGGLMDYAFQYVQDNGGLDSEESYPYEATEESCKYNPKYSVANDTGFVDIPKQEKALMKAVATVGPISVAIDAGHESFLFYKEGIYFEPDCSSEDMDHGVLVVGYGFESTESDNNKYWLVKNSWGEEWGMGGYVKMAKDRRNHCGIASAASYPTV
Method in brief: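 Commercial human cathepsin; inactivation progress curves recorded for 60 min at five test-compound concentrations, in duplicate. pNA substrates were read at 405 nm (cuvette) and AMC substrates at λex 360/λem 460 nm. kobs came from a non-linear progress-curve fit, and kinac/Ki from a kobs vs [I] fit corrected by [S]/Km. Remaining activity was taken at 5 μM. SR is the ratio of rhodesain to cathepsin kinac/Ki.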

rhodesain = rhodesain (Trypanosoma brucei rhodesiense, UniProt Q95PM0); conditions: E-64 15 µM preincubated 37 °C 15 min, then ABP 7 15 µM
Sequence of rhodesain (Q95PM0 126-340 limits assumed): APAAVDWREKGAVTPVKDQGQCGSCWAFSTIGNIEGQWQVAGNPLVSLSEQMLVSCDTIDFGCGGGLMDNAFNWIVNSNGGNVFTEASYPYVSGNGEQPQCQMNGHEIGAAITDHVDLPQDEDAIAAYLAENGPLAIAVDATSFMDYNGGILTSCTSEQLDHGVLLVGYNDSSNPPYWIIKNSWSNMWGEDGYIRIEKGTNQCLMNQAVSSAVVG

Sequence of rhodesain-like proteases (TbCatLs) in T. b. brucei cell lysate (P14658 126-450): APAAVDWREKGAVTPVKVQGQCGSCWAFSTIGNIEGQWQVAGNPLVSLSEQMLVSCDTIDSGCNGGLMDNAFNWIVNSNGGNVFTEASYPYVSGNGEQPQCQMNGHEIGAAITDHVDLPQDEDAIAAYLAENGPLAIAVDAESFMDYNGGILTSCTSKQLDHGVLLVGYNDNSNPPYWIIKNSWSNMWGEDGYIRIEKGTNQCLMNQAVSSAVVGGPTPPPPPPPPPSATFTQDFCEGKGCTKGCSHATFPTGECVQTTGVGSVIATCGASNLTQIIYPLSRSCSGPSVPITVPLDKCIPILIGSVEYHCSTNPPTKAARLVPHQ

concentration at which significantly lowered ABP 7 labeling signal was observed [1]	selectivity ratio (SR rhodesain/cathepsin L) (human cathepsin L)	generation of the fluorescent rhodesain-7 adduct (rhodesain)	Structure (SMILES)
80 nM	23.8		Cc1ccc(C[C@H](NC(=O)OC(C)(C)C)C(=O)NC/C=C/S(=O)(=O)c2ccccc2)cc1 [Compound 2, (S,E)‐tert‐Butyl 1‐oxo‐1‐(3‐(phenylsulfonyl)allylamino)‐3‐p‐tolylpropan‐2‐ylcarbamate]
		completely abolished	CC(C)C[C@H](NC(=O)[C@H]1O[C@@H]1C(=O)O)C(=O)NCCCCN=C(N)N [E‐64]
